Experimental data reported in ChEMBL document CHEMBL3244193, “Design of species- or isozyme-specific enzyme inhibitors. 3. Species and isozymic differences between mammalian and bacterial adenylate kinases in substituent tolerance in an enzyme-substrate complex” (J Med Chem, 1979).

How the values were obtained:
[1] = biological target: Adenylate kinase 2, mitochondrial (Rattus norvegicus, UniProt P29410); assay: Competitive inhibition of Sprague-Dawley rat liver adenylate kinase 2 by Lineweaver-Burk plot analysis
Procedure, shortened: (§1)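 Inhibition constants from the coupled NADH assay (A340, 23 °C, 0.25 mM AMP, pH 7.6). Two inhibitor levels were each run against five or more ATP levels: 0.1-0.8 mM for AK II/III, 0.15-1.1 mM for muscle AK. Ki applies to ATP-competitive inhibition and I50 to noncompetitive inhibition.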

[2] = biological target: GTP:AMP phosphotransferase AK3, mitochondrial (Rattus norvegicus, UniProt P29411); assay: Competitive inhibition of Sprague-Dawley rat liver adenylate kinase 3 by Lineweaver-Burk plot analysis; procedure, shortened: as §1
[3] = biological target: T1, Adenylate kinase isoenzyme 1 (Rattus norvegicus, UniProt P39069); assay: Noncompetitive inhibition of Sprague-Dawley rat muscle adenylate kinase by Lineweaver-Burk plot analysis; conditions: read-out: I50
T1 sequence (P39069 whole entry): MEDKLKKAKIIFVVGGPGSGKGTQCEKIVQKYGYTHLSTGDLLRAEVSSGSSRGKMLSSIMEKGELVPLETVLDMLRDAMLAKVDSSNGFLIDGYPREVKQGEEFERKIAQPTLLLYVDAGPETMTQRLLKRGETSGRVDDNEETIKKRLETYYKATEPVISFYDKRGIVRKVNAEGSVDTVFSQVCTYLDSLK
Procedure, shortened: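 Enzyme source: rat skeletal muscle homogenized in KHPO4/glucose/EDTA/dithioerythritol/glycerol buffer and spun 1 h at 90000g, 2 °C. Electrofocused at pH 6-8; the AK zone (pI 6.4) was dialyzed as for the liver isozymes and held at 4 °C.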

[4] = Noncompetitive inhibition of Escherichia coli adenylate kinase by Lineweaver-Burk plot analysis; conditions: read-out: I50
Procedure, shortened: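 E. coli B AK partially purified by ammonium sulfate fractionation and DEAE-cellulose chromatography; the single AK-active protein had pI 4.9. ATP KM was 0.06 mM with AMP at 0.13–0.29 mM in the coupled NADH assay (A340, 23 °C, pH 7.6 Tris).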

Chain of GTP:AMP phosphotransferase AK3, mitochondrial (P29411 whole entry): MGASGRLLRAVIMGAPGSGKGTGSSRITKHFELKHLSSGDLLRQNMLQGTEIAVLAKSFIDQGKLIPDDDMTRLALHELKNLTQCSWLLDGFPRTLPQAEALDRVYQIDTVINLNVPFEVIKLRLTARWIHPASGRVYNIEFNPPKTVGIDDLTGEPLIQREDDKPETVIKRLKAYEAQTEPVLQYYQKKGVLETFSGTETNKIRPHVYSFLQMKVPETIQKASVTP

Compound	Ki [1] [µM]	Ki [2] [µM]	IC50 [3] [mM]	IC50 [4] [mM]
CSc1nc2c(N)ncnc2n1[C@@H]1O[C@H](COP(=O)(O)OP(=O)(O)OP(=O)(O)O)[C@@H](O)[C@H]1O	320	360	5.95	–
Nc1ncnc2c1nc(SCCO)n2[C@@H]1O[C@H](COP(=O)(O)OP(=O)(O)OP(=O)(O)O)[C@@H](O)[C@H]1O	250	220	–	–
CCSc1nc2c(N)ncnc2n1[C@@H]1O[C@H](COP(=O)(O)OP(=O)(O)OP(=O)(O)O)[C@@H](O)[C@H]1O	80	50	–	5.9
Nc1ncnc2c1nc(SCCCCO)n2[C@@H]1O[C@H](COP(=O)(O)OP(=O)(O)OP(=O)(O)O)[C@@H](O)[C@H]1O	145	130	–	–
CCCCSc1nc2c(N)ncnc2n1[C@@H]1O[C@H](COP(=O)(O)OP(=O)(O)OP(=O)(O)O)[C@@H](O)[C@H]1O	75	60	6.2	–
CCCSc1nc2c(N)ncnc2n1[C@@H]1O[C@H](COP(=O)(O)OP(=O)(O)OP(=O)(O)O)[C@@H](O)[C@H]1O	55	65	6.15	4.7
O=C(CI)NCCCCCNc1ncnc2c1ncn2[C@@H]1O[C@H](COP(=O)(O)OP(=O)(O)OP(=O)(O)O)[C@@H](O)[C@H]1O	–	–	–	4.75
Nc1ncnc2c1nc(Sc1ccccc1)n2[C@@H]1O[C@H](COP(=O)(O)OP(=O)(O)OP(=O)(O)O)[C@@H](O)[C@H]1O	320	–	–	–
CCCCCSc1nc2c(N)ncnc2n1[C@@H]1O[C@H](COP(=O)(O)OP(=O)(O)OP(=O)(O)O)[C@@H](O)[C@H]1O	80	60	–	–
CC(=O)NCCCCCCNc1ncnc2c1ncn2[C@@H]1O[C@H](COP(=O)(O)OP(=O)(O)OP(=O)(O)O)[C@@H](O)[C@H]1O	–	4750	12.9	–
